Experimental data published in ChEMBL document CHEMBL2429794, “Tuning the antibacterial activity of amphiphilic neamine derivatives and comparison to paromamine homologues” (J Med Chem, 2013).
Values after ≈ are worked out from the molar mass of the structure shown.

Key:
Acinetobacter lwoffii [1] = test: Antibacterial activity against Acinetobacter lwoffii ATCC 17925 after 24 hrs by geometric microdilution method; format: functional; conditions: ATCC 17925, 24 h
Pseudomonas aeruginosa [2] = test: Antibacterial activity against Pseudomonas aeruginosa ATCC 27853 after 24 hrs by geometric microdilution method; format: functional; conditions: ATCC 27853, 24 h
Escherichia coli [3] = test: Antibacterial activity against Escherichia coli PAZ505H8101 expressing AAC6'-1B after 24 hrs by geometric microdilution method; format: functional; conditions: PAZ505H8101, 24 h
Staphylococcus aureus [4] = test: Antibacterial activity against Staphylococcus aureus expressing aminoglycoside-[…] after 24 hrs by geometric microdilution method; format: functional
Procedure, shortened: (§1)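 Broth cultures were incubated in plates at 37 °C, and growth was read as absorbance at 650 nm after 1, 4, 7 and 24 h. Ampicillin (16 mg/L) was the positive control and DMSO the negative control. Each MIC (μg/mL) is the average of at least three determinations.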

Klebsiella pneumoniae = test: Antibacterial activity against Klebsiella pneumoniae ATCC 700603 after 24 hrs by geometric microdilution method; format: functional; conditions: ATCC 700603, 24 h
Pseudomonas aeruginosa [5] = test: Antibacterial activity against Pseudomonas aeruginosa PA22 (PT629) expressing MexXY after 24 hrs by geometric microdilution method; format: functional
Staphylococcus aureus [6] = test: Antibacterial activity against Staphylococcus aureus expressing aminoglycoside-3'-O-phosphoryltransferase after 24 hrs by geometric microdilution method; format: functional; procedure, shortened: as §1
Escherichia coli [7] = test: Antibacterial activity against Escherichia coli L58058.1 expressing ANT2''-1A after 24 hrs by geometric microdilution method; format: functional; conditions: L58058.1, 24 h
Acinetobacter lwoffii [8] = test: Antibacterial activity against Acinetobacter lwoffii AI.88-483 expressing APH3'-6A after 24 hrs by geometric microdilution method; format: functional; conditions: AI.88-483, 24 h
Staphylococcus aureus [9] = test: Antibacterial activity against fluoroquinolone-resistant Staphylococcus aureus 1199B expressing NorA efflux pump after 24 hrs by geometric microdilution method; format: functional; procedure, shortened: as §1
Staphylococcus aureus [10] = test: microbe, parasite or virus in culture; conditions: ATCC 25923, 24 h
Pseudomonas aeruginosa [11] = test: Antibacterial activity against Pseudomonas aeruginosa F03 expressing AAC6'-2A after 24 hrs by geometric microdilution method; format: functional; conditions: F03, 24 h
Staphylococcus aureus [12] = test: Antibacterial activity against healthcare-acquired methicillin-resistant Staphylococcus aureus ATCC 33592 after 24 hrs by geometric microdilution method; format: functional; conditions: ATCC 33592, 24 h; procedure, shortened: as §1
Staphylococcus aureus [13] = test: Antibacterial activity against Staphylococcus aureus expressing aminoglycoside-6'-N-acetyltransferase/2''-O-phosphoryltransferase after 24 hrs by geometric microdilution method; format: functional; procedure, shortened: as §1
Staphylococcus aureus [14] = test: Antibacterial activity against 14- and 15-membered macrolide-resistant Staphylococcus aureus expressing MsrA efflux pump after 24 hrs by geometric microdilution method; format: functional; procedure, shortened: as §1
Escherichia coli [15] = test: microbe, parasite or virus in culture; conditions: ATCC 25922, 24 h
Staphylococcus aureus [16] = test: Antibacterial activity against vancomycin-resistant Staphylococcus aureus VRS2 after 24 hrs by geometric microdilution method; format: functional; conditions: VRS2, 24 h; procedure, shortened: as §1

Row | Compound | MIC (Acinetobacter lwoffii [1]) | MIC (Pseudomonas aeruginosa [2]) | MIC (Escherichia coli [3]) | MIC (Staphylococcus aureus [4]) | MIC (Klebsiella pneumoniae) | MIC (Pseudomonas aeruginosa [5]) | MIC (Staphylococcus aureus [6]) | MIC (Escherichia coli [7]) | MIC (Acinetobacter lwoffii [8]) | MIC (Staphylococcus aureus [9]) | MIC (Staphylococcus aureus [10]) | MIC (Pseudomonas aeruginosa [11]) | MIC (Staphylococcus aureus [12]) | MIC (Staphylococcus aureus [13]) | MIC (Staphylococcus aureus [14]) | MIC (Escherichia coli [15]) | MIC (Staphylococcus aureus [16])
1 | N[C@H]1[C@@H](O[C@H]2[C@H](O)[C@@H](OCc3cccc4ccccc34)[C@H](N)C[C@@H]2N)O[C@H](CO)[C@@H](O)[C@@H]1OCc1cccc2ccccc12 | 128 µg/mL (≈ 212 µM) | 64 µg/mL (≈ 106 µM) | 64 µg/mL (≈ 106 µM) | 32 µg/mL (≈ 53 µM) | 128 µg/mL (≈ 212 µM) | > 128 µg/mL | 32 µg/mL (≈ 53 µM) | 128 µg/mL (≈ 212 µM) | > 128 µg/mL | 64 µg/mL (≈ 106 µM) | 32 µg/mL (≈ 53 µM) | 128 µg/mL (≈ 212 µM) | 32 µg/mL (≈ 53 µM) | 64 µg/mL (≈ 106 µM) | 64 µg/mL (≈ 106 µM) | 128 µg/mL (≈ 212 µM) | –
2 | N[C@H]1[C@@H](O[C@H]2[C@H](O)[C@@H](OCc3ccc4ccccc4c3)[C@H](N)C[C@@H]2N)O[C@H](CO)[C@@H](OCc2ccc3ccccc3c2)[C@@H]1OCc1ccc2ccccc2c1 | 1 µg/mL (≈ 1.34 µM) | 32 µg/mL (≈ 43 µM) | 16 µg/mL (≈ 21.5 µM) | 8 µg/mL (≈ 10.8 µM) | 32 µg/mL (≈ 43 µM) | 32 µg/mL (≈ 43 µM) | 4 µg/mL (≈ 5.38 µM) | 32 µg/mL (≈ 43 µM) | > 128 µg/mL | 16 µg/mL (≈ 21.5 µM) | 2 µg/mL (≈ 2.69 µM) | 32 µg/mL (≈ 43 µM) | 64 µg/mL (≈ 86 µM) | 16 µg/mL (≈ 21.5 µM) | 32 µg/mL (≈ 43 µM) | 64 µg/mL (≈ 86 µM) | 128 µg/mL (≈ 172 µM)
3 | NC[C@H]1O[C@H](O[C@H]2[C@H](O)[C@@H](O)[C@H](N)C[C@@H]2N)[C@H](N)[C@@H](O)[C@@H]1O [NEAMINE] | 2 µg/mL (≈ 6.2 µM) | > 128 µg/mL | > 128 µg/mL | > 128 µg/mL | 32 µg/mL (≈ 99.3 µM) | > 128 µg/mL | > 128 µg/mL | 32 µg/mL (≈ 99.3 µM) | > 128 µg/mL | 32 µg/mL (≈ 99.3 µM) | 32 µg/mL (≈ 99.3 µM) | > 128 µg/mL | > 128 µg/mL | 16 µg/mL (≈ 49.6 µM) | 16 µg/mL (≈ 49.6 µM) | 32 µg/mL (≈ 99.3 µM) | ≥ 128 µg/mL
4 | NC[C@H]1O[C@H](O[C@H]2[C@H](O)[C@@H](OCc3ccc4ccccc4c3)[C@H](N)C[C@@H]2N)[C@H](N)[C@@H](OCc2ccc3ccccc3c2)[C@@H]1O | 64 µg/mL (≈ 106 µM) | 128 µg/mL (≈ 212 µM) | 64 µg/mL (≈ 106 µM) | 8 µg/mL (≈ 13.3 µM) | ≥ 128 µg/mL | > 128 µg/mL | 4 µg/mL (≈ 6.64 µM) | 64 µg/mL (≈ 106 µM) | > 128 µg/mL | 8 µg/mL (≈ 13.3 µM) | 8 µg/mL (≈ 13.3 µM) | 128 µg/mL (≈ 212 µM) | 16 µg/mL (≈ 26.5 µM) | 8 µg/mL (≈ 13.3 µM) | 8 µg/mL (≈ 13.3 µM) | 64 µg/mL (≈ 106 µM) | 16 µg/mL (≈ 26.5 µM)
5 | NC[C@H]1O[C@H](O[C@H]2[C@H](O)[C@@H](OCc3cccc4ccccc34)[C@H](N)C[C@@H]2N)[C@H](N)[C@@H](OCc2cccc3ccccc23)[C@@H]1OCc1cccc2ccccc12 | 2 µg/mL (≈ 2.69 µM) | 8 µg/mL (≈ 10.8 µM) | 2 µg/mL (≈ 2.69 µM) | 4 µg/mL (≈ 5.38 µM) | 128 µg/mL (≈ 172 µM) | 8 µg/mL (≈ 10.8 µM) | 2 µg/mL (≈ 2.69 µM) | 16 µg/mL (≈ 21.5 µM) | 128 µg/mL (≈ 172 µM) | 4 µg/mL (≈ 5.38 µM) | 1 µg/mL (≈ 1.35 µM) | 8 µg/mL (≈ 10.8 µM) | 4 µg/mL (≈ 5.38 µM) | 4 µg/mL (≈ 5.38 µM) | 2 µg/mL (≈ 2.69 µM) | 8 µg/mL (≈ 10.8 µM) | 16 µg/mL (≈ 21.5 µM)
6 | N[C@H]1[C@@H](O[C@H]2[C@H](O)[C@@H](OCc3ccc4ccccc4c3)[C@H](N)C[C@@H]2N)O[C@H](CO)[C@@H](O)[C@@H]1OCc1ccc2ccccc2c1 | 64 µg/mL (≈ 106 µM) | 128 µg/mL (≈ 212 µM) | 64 µg/mL (≈ 106 µM) | 16 µg/mL (≈ 26.5 µM) | > 128 µg/mL | 128 µg/mL (≈ 212 µM) | 16 µg/mL (≈ 26.5 µM) | 64 µg/mL (≈ 106 µM) | > 128 µg/mL | 32 µg/mL (≈ 53 µM) | 8 µg/mL (≈ 13.3 µM) | 64 µg/mL (≈ 106 µM) | 16 µg/mL (≈ 26.5 µM) | 32 µg/mL (≈ 53 µM) | 32 µg/mL (≈ 53 µM) | 128 µg/mL (≈ 212 µM) | 16 µg/mL (≈ 26.5 µM)
7 | CCCCCCO[C@@H]1[C@@H](N)[C@@H](O[C@H]2[C@H](O)[C@@H](OCCCCCC)[C@H](N)C[C@@H]2N)O[C@H](CN)[C@H]1O | > 128 µg/mL | > 128 µg/mL | 128 µg/mL (≈ 261 µM) | > 128 µg/mL | > 128 µg/mL | > 128 µg/mL | > 128 µg/mL | 128 µg/mL (≈ 261 µM) | > 128 µg/mL | 128 µg/mL (≈ 261 µM) | 128 µg/mL (≈ 261 µM) | > 128 µg/mL | 128 µg/mL (≈ 261 µM) | > 128 µg/mL | 128 µg/mL (≈ 261 µM) | 128 µg/mL (≈ 261 µM) | 128 µg/mL (≈ 261 µM)
8 | N[C@H]1[C@@H](O[C@H]2[C@H](O)[C@@H](OCc3cccc4ccccc34)[C@H](N)C[C@@H]2N)O[C@H](CO)[C@@H](OCc2cccc3ccccc23)[C@@H]1OCc1cccc2ccccc12 | 1 µg/mL (≈ 1.34 µM) | 32 µg/mL (≈ 43 µM) | 16 µg/mL (≈ 21.5 µM) | 16 µg/mL (≈ 21.5 µM) | 128 µg/mL (≈ 172 µM) | 32 µg/mL (≈ 43 µM) | 4 µg/mL (≈ 5.38 µM) | 16 µg/mL (≈ 21.5 µM) | 128 µg/mL (≈ 172 µM) | 8 µg/mL (≈ 10.8 µM) | 2 µg/mL (≈ 2.69 µM) | 32 µg/mL (≈ 43 µM) | 32 µg/mL (≈ 43 µM) | 8 µg/mL (≈ 10.8 µM) | 8 µg/mL (≈ 10.8 µM) | 16 µg/mL (≈ 21.5 µM) | 32 µg/mL (≈ 43 µM)
9 | NC[C@H]1O[C@H](O[C@H]2[C@H](O)[C@@H](OCc3cccc4ccccc34)[C@H](N)C[C@@H]2N)[C@H](N)[C@@H](OCc2cccc3ccccc23)[C@@H]1O | 16 µg/mL (≈ 26.5 µM) | 32 µg/mL (≈ 53.1 µM) | 16 µg/mL (≈ 26.5 µM) | 16 µg/mL (≈ 26.5 µM) | > 128 µg/mL | > 128 µg/mL | 8 µg/mL (≈ 13.3 µM) | 32 µg/mL (≈ 53.1 µM) | > 128 µg/mL | 16 µg/mL (≈ 26.5 µM) | 8 µg/mL (≈ 13.3 µM) | 64 µg/mL (≈ 106 µM) | 8 µg/mL (≈ 13.3 µM) | 32 µg/mL (≈ 53.1 µM) | 16 µg/mL (≈ 26.5 µM) | 32 µg/mL (≈ 53.1 µM) | 8 µg/mL (≈ 13.3 µM)
10 | NC[C@@H]1O[C@H](O[C@H]2[C@@H](O)[C@H](O[C@@H]3[C@@H](O)[C@H](N)C[C@H](N)[C@H]3O[C@H]3O[C@H](CN)[C@@H](O)[C@H](O)[C@H]3N)O[C@@H]2CO)[C@H](N)[C@@H](O)[C@@H]1O [FRAMYCETIN] | 0.5 µg/mL (≈ 0.813 µM) | 64 µg/mL (≈ 104 µM) | 4 µg/mL (≈ 6.51 µM) | 32 µg/mL (≈ 52.1 µM) | 16 µg/mL (≈ 26 µM) | 32 µg/mL (≈ 52.1 µM) | > 128 µg/mL | 1 µg/mL (≈ 1.63 µM) | > 128 µg/mL | 1 µg/mL (≈ 1.63 µM) | 2 µg/mL (≈ 3.25 µM) | 128 µg/mL (≈ 208 µM) | > 128 µg/mL | 1 µg/mL (≈ 1.63 µM) | 2 µg/mL (≈ 3.25 µM) | 2 µg/mL (≈ 3.25 µM) | 128 µg/mL (≈ 208 µM)
